According to ChEMBL document CHEMBL4689842, “EUbOPEN Chemogenomics Library wave 1” (2021):

Test system: Fibroblast
Assay: Multiplex assay against human fibroblast
Format: toxicity, cell-based
How it was run: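 Phenotypes for tubulin, mitochondrial mass and membrane permeability are expressed as per cents of healthy-nucleus cells. Cells were stained live at seeding with Hoechst33342, BioTracker Green Microtubule Cytoskeleton Dye, MitoTracker Red and Annexin V Alexa Fluor 680, then imaged after compound addition on a CQ1 microscope at 37°C and 5% CO2. Machine-learning gating in CellPathfinder separated Hoechst high-intensity objects from normal cells, divided normal cells by nuclear state (healthy, pyknosed, fragmented) and divided pyknosed cells into mitotic or apoptotic.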

[1] = 12 h, 1 µM, compound concentration 1 uM, replicate 1
[2] = 12 h, 1 µM, compound concentration 1 uM, replicate 2
[3] = 12 h, 10 µM, compound concentration 10 uM, replicate 1
[4] = 12 h, 10 µM, compound concentration 10 uM, replicate 2
[5] = 24 h, 1 µM, compound concentration 1 uM, replicate 1
[6] = 24 h, 1 µM, compound concentration 1 uM, replicate 2
[7] = 24 h, 10 µM, compound concentration 10 uM, replicate 1
[8] = 24 h, 10 µM, compound concentration 10 uM, replicate 2
[9] = 48 h, 1 µM, compound concentration 1 uM, replicate 1
[10] = 48 h, 1 µM, compound concentration 1 uM, replicate 2
[11] = 48 h, 10 µM, compound concentration 10 uM, replicate 1
[12] = 48 h, 10 µM, compound concentration 10 uM, replicate 2

Structure (SMILES): O=C(Nc1ccc(Cl)cc1)Nc1cccc(-c2cccc(N3CCCC3)n2)c1
- Population Apoptotic (%) [1]: 45%
- Population Fragmented Nuclei (%) [1]: 32%
- Population Healthy Nuclei (%) [1]: 41%
- Population Hoechst High Intensity Objects (%) [1]: 18%
- Population Membrane Permeable-Phenotype (%) [1]: 43%
- Population Mitochondria Different-Phenotype (%) [1]: 5%
- Population Mitotic Cells (%) [1]: 54%
- Population Normal (%) [1]: 81%
- Population Pyknosed Nuclei (%) [1]: 26%
- Population Tubulin-Different-Phenotype (%) [1]: 35%
- Total Cell Count [1]: 110
- Population Apoptotic (%) [2]: 25%
- Population Fragmented Nuclei (%) [2]: 17%
- Population Healthy Nuclei (%) [2]: 76%
- Population Hoechst High Intensity Objects (%) [2]: 7%
- Population Membrane Permeable-Phenotype (%) [2]: 10%
- Population Mitochondria Different-Phenotype (%) [2]: 8%
- Population Mitotic Cells (%) [2]: 75%
- Population Normal (%) [2]: 92%
- Population Pyknosed Nuclei (%) [2]: 6%
- Population Tubulin-Different-Phenotype (%) [2]: 12%
- Total Cell Count [2]: 83
- Population Apoptotic (%) [3]: 66%
- Population Fragmented Nuclei (%) [3]: 21%
- Population Healthy Nuclei (%) [3]: 23%
- Population Hoechst High Intensity Objects (%) [3]: 35%
- Population Membrane Permeable-Phenotype (%) [3]: 40%
- Population Mitochondria Different-Phenotype (%) [3]: 0%
- Population Mitotic Cells (%) [3]: 34%
- Population Normal (%) [3]: 64%
- Population Pyknosed Nuclei (%) [3]: 54%
- Population Tubulin-Different-Phenotype (%) [3]: 54%
- Total Cell Count [3]: 142
- Population Apoptotic (%) [4]: 72%
- Population Fragmented Nuclei (%) [4]: 3%
- Population Healthy Nuclei (%) [4]: 78%
- Population Hoechst High Intensity Objects (%) [4]: 7%
- Population Membrane Permeable-Phenotype (%) [4]: 69%
- Population Mitochondria Different-Phenotype (%) [4]: 7%
- Population Mitotic Cells (%) [4]: 27%
- Population Normal (%) [4]: 92%
- Population Pyknosed Nuclei (%) [4]: 17%
- Population Tubulin-Different-Phenotype (%) [4]: 74%
- Total Cell Count [4]: 69
- Population Apoptotic (%) [5]: 50%
- Population Fragmented Nuclei (%) [5]: 31%
- Population Healthy Nuclei (%) [5]: 52%
- Population Hoechst High Intensity Objects (%) [5]: 13%
- Population Membrane Permeable-Phenotype (%) [5]: 23%
- Population Mitochondria Different-Phenotype (%) [5]: 0%
- Population Mitotic Cells (%) [5]: 50%
- Population Normal (%) [5]: 86%
- Population Pyknosed Nuclei (%) [5]: 15%
- Population Tubulin-Different-Phenotype (%) [5]: 42%
- Total Cell Count [5]: 103
- Population Apoptotic (%) [6]: 20%
- Population Fragmented Nuclei (%) [6]: 18%
- Population Healthy Nuclei (%) [6]: 75%
- Population Hoechst High Intensity Objects (%) [6]: 6%
- Population Membrane Permeable-Phenotype (%) [6]: 7%
- Population Mitochondria Different-Phenotype (%) [6]: 3%
- Population Mitotic Cells (%) [6]: 80%
- Population Normal (%) [6]: 93%
- Population Pyknosed Nuclei (%) [6]: 6%
- Population Tubulin-Different-Phenotype (%) [6]: 12%
- Total Cell Count [6]: 94
- Population Apoptotic (%) [7]: 91%
- Population Fragmented Nuclei (%) [7]: 17%
- Population Healthy Nuclei (%) [7]: 24%
- Population Hoechst High Intensity Objects (%) [7]: 31%
- Population Membrane Permeable-Phenotype (%) [7]: 45%
- Population Mitochondria Different-Phenotype (%) [7]: 33%
- Population Mitotic Cells (%) [7]: 8%
- Population Normal (%) [7]: 68%
- Population Pyknosed Nuclei (%) [7]: 58%
- Population Tubulin-Different-Phenotype (%) [7]: 50%
- Total Cell Count [7]: 145
- Population Apoptotic (%) [8]: 72%
- Population Fragmented Nuclei (%) [8]: 13%
- Population Healthy Nuclei (%) [8]: 54%
- Population Hoechst High Intensity Objects (%) [8]: 25%
- Population Membrane Permeable-Phenotype (%) [8]: 46%
- Population Mitochondria Different-Phenotype (%) [8]: 15%
- Population Mitotic Cells (%) [8]: 27%
- Population Normal (%) [8]: 74%
- Population Pyknosed Nuclei (%) [8]: 31%
- Population Tubulin-Different-Phenotype (%) [8]: 46%
- Total Cell Count [8]: 81
- Population Apoptotic (%) [9]: 55%
- Population Fragmented Nuclei (%) [9]: 40%
- Population Healthy Nuclei (%) [9]: 51%
- Population Hoechst High Intensity Objects (%) [9]: 14%
- Population Membrane Permeable-Phenotype (%) [9]: 33%
- Population Mitochondria Different-Phenotype (%) [9]: 1%
- Population Mitotic Cells (%) [9]: 44%
- Population Normal (%) [9]: 85%
- Population Pyknosed Nuclei (%) [9]: 7%
- Population Tubulin-Different-Phenotype (%) [9]: 28%
- Total Cell Count [9]: 135
- Population Apoptotic (%) [10]: 0%
- Population Fragmented Nuclei (%) [10]: 28%
- Population Healthy Nuclei (%) [10]: 70%
- Population Hoechst High Intensity Objects (%) [10]: 12%
- Population Membrane Permeable-Phenotype (%) [10]: 22%
- Population Mitotic Cells (%) [10]: 100%
- Population Normal (%) [10]: 87%
- Population Pyknosed Nuclei (%) [10]: 1%
- Population Tubulin-Different-Phenotype (%) [10]: 34%
- Total Cell Count [10]: 107
- Population Apoptotic (%) [11]: 94%
- Population Fragmented Nuclei (%) [11]: 19%
- Population Healthy Nuclei (%) [11]: 17%
- Population Hoechst High Intensity Objects (%) [11]: 45%
- Population Membrane Permeable-Phenotype (%) [11]: 35%
- Population Mitochondria Different-Phenotype (%) [11]: 28%
- Population Mitotic Cells (%) [11]: 5%
- Population Normal (%) [11]: 54%
- Population Pyknosed Nuclei (%) [11]: 63%
- Population Tubulin-Different-Phenotype (%) [11]: 50%
- Total Cell Count [11]: 151
- Population Apoptotic (%) [12]: 95%
- Population Fragmented Nuclei (%) [12]: 16%
- Population Healthy Nuclei (%) [12]: 9%
- Population Hoechst High Intensity Objects (%) [12]: 63%
- Population Membrane Permeable-Phenotype (%) [12]: 27%
- Population Mitochondria Different-Phenotype (%) [12]: 18%
- Population Mitotic Cells (%) [12]: 4%
- Population Normal (%) [12]: 36%
- Population Pyknosed Nuclei (%) [12]: 73%
- Population Tubulin-Different-Phenotype (%) [12]: 36%
- Total Cell Count [12]: 325
